In ChEMBL document CHEMBL5653631, “A Potent and Selective ULK1 Inhibitor Suppresses Autophagy and Sensitizes Cancer Cells to Nutrient Stress” (iScience, 2018):

What was measured:
[1] = target: Mitogen-activated protein kinase kinase kinase 10 (Homo sapiens) (UniProt Q02779); assay: Inhibition of human recombinant MLK2 at 40 nM in presence of ATP by radiometric assay relative to control
[2] = target: Serine/threonine-protein kinase PAK 2 (Homo sapiens) (UniProt Q13177); assay: Inhibition of human recombinant PAK2 at 40 nM related to control ULK1
Chain of Serine/threonine-protein kinase PAK 2 (Homo sapiens) (Q13177 whole entry): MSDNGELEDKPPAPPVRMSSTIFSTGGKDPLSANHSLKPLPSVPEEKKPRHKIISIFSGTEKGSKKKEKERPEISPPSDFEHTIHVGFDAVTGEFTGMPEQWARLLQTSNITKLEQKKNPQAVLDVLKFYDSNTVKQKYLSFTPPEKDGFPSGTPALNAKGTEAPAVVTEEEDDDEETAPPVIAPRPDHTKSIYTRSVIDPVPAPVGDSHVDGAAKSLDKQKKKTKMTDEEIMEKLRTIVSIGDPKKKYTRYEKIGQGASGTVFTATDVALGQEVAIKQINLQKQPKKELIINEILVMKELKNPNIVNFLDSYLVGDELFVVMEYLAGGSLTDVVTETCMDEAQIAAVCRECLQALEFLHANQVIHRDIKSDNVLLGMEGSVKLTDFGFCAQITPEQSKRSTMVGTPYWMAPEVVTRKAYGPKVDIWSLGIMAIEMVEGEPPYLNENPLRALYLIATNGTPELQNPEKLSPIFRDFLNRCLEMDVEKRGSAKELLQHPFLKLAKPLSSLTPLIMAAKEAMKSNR

[3] = target: T1, Testis-specific serine/threonine-protein kinase 3 (Homo sapiens) (UniProt Q96PN8); assay: Inhibition of human recombinant TSSK3 at 40 nM related to control ULK1
T1 sequence (whole entry): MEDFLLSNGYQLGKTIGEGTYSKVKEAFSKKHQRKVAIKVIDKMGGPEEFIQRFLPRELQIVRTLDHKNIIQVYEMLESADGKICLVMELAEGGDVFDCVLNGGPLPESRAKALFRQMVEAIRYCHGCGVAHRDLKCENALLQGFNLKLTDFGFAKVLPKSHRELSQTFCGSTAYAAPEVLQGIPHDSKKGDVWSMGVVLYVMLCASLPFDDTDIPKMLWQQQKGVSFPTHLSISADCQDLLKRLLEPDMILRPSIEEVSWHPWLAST

[4] = target: T2, Beta-adrenergic receptor kinase 1 (Homo sapiens) (UniProt P25098); assay: Inhibition of human recombinant BARK1 at 15 nM in presence of ATP by radiometric assay relative to control
T2 sequence (whole entry): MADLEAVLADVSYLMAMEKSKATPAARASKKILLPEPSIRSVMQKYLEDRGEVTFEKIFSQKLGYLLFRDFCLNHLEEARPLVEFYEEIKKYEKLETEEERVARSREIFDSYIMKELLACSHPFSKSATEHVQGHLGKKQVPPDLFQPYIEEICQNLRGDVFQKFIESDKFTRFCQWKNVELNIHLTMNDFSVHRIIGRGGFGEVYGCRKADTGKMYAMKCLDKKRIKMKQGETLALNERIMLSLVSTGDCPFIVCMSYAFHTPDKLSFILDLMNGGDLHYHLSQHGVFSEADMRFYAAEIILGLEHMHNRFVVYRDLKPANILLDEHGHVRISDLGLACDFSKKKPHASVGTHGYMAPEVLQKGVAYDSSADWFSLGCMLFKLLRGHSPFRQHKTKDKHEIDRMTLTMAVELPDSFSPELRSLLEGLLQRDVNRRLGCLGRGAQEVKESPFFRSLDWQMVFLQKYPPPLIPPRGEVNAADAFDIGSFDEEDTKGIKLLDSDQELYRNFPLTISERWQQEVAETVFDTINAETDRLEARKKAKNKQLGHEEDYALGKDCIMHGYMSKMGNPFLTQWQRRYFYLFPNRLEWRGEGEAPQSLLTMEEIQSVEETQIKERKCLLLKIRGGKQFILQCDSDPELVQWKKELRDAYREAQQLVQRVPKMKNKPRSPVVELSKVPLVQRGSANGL
Procedure, shortened: (§1)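 Part of a radiometric in vitro activity panel of 327 recombinant human kinases. Each kinase was tested in duplicate at one inhibitor concentration. Activity remaining was expressed as a percentage of the vehicle control, and percent inhibition was taken as 100 minus that value.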

[5] = target: T3, G protein-coupled receptor kinase 3 (Homo sapiens) (UniProt P35626); assay: Inhibition of human recombinant BARK2 at 15 nM in presence of ATP by radiometric assay relative to control; procedure, shortened: as §1
T3 sequence (whole entry): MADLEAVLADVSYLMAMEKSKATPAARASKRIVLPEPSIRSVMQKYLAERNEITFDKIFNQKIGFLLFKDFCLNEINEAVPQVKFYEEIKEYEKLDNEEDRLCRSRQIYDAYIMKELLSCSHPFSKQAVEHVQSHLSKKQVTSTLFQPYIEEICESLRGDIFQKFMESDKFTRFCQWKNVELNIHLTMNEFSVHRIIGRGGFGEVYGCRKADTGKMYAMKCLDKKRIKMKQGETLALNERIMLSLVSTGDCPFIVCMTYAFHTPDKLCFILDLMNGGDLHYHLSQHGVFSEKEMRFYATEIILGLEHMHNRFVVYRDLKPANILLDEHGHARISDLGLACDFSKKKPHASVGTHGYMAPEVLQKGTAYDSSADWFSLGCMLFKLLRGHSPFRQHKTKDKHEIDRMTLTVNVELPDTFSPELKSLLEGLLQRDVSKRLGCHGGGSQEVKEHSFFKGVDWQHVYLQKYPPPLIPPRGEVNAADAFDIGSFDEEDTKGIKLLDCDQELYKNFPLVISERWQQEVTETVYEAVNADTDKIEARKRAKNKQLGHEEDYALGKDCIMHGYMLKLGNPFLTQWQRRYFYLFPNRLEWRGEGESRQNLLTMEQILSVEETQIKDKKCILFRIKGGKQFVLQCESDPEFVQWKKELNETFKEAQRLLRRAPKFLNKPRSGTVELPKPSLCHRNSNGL

Chain of Mitogen-activated protein kinase kinase kinase 10 (Homo sapiens) (Q02779 whole entry, looked up): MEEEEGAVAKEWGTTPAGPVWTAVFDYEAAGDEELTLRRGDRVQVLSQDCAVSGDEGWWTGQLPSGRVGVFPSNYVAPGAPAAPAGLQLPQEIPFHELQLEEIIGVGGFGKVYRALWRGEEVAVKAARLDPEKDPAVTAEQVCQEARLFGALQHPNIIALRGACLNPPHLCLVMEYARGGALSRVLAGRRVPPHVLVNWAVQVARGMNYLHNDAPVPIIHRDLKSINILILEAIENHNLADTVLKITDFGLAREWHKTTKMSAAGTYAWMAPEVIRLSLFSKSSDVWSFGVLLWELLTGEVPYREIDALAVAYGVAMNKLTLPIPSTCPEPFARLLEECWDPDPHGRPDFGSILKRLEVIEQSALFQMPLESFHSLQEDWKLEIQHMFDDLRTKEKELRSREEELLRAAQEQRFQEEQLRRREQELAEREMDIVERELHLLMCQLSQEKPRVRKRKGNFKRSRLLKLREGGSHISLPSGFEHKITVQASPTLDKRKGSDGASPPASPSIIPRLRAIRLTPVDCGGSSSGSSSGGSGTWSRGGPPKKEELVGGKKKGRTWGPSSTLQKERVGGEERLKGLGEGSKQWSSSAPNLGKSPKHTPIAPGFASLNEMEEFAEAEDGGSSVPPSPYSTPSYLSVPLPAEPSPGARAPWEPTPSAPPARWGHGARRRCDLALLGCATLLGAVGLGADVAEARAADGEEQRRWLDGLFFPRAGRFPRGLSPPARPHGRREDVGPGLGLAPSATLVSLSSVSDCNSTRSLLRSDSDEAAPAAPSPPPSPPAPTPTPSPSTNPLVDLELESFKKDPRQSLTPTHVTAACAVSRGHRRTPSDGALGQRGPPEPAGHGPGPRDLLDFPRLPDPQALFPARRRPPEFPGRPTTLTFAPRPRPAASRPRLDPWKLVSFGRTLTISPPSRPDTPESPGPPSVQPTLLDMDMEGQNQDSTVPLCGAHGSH

O=C(N[C@@H](C1CC1)C(F)(F)F)c1cc(-c2cnn3cc(-c4ccc(F)cc4)cnc23)cs1
inhibition [1]: 0%
fold change (FC) [2]: 0
fold change (FC) [3]: 0

CC(C)[C@H](NC(=O)c1cc(-c2cnn3cc(-c4ccc(OCCN5CCCCC5)cc4)cnc23)cs1)C(F)(F)F
inhibition [4]: 0%
inhibition [5]: 0%
